One molecule from ChEMBL document CHEMBL2331243, “Discovery and mechanism study of SIRT1 activators that promote the deacetylation of fluorophore-labeled substrate” (J Med Chem, 2013) can be followed below.

In data set [1] the test system is T1, NAD-dependent protein deacetylase sirtuin-1 (Homo sapiens), Q96EB6 [Q345A].
T1 sequence (whole entry): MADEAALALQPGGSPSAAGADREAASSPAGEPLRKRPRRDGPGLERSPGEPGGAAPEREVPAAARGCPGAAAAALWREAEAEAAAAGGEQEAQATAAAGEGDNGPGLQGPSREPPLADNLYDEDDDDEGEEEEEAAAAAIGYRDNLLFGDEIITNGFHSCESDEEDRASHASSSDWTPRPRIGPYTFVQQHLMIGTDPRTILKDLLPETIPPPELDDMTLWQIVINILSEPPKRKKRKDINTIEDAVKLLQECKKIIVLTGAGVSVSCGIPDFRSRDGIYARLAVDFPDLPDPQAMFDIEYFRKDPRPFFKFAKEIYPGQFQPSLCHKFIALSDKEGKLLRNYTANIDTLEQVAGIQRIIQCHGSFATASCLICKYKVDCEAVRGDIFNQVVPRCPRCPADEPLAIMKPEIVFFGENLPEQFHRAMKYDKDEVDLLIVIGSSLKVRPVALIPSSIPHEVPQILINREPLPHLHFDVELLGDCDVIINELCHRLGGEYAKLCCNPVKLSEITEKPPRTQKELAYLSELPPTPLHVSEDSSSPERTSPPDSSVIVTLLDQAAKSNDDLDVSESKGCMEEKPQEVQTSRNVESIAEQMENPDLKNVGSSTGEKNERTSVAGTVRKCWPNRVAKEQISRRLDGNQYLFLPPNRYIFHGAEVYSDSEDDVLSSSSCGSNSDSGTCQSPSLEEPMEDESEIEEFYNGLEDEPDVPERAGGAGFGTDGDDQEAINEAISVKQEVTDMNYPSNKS
Put plainly: Activation of SIRT1 Q345A mutant (unknown origin) at 10 uM relative to control.

Data set [2] can be described thus: Stability of the compound in cultured medium at 100 uM after 30 mins. Type of data set: physicochemical. The settings on record: 0.5 h. Put shortly: (§1)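 MCF-7 cells were exposed to 100 μM compound for 0–360 min. Medium and acetonitrile-treated washed cells were collected separately at each time point. Compound spiked into fresh cell-free medium and handled the same way served as control. Samples were centrifuged and quantified by reversed-phase HPLC.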

Data set [3] addresses T2, NAD-dependent protein deacetylase sirtuin-1 (Homo sapiens) (UniProt Q96EB6).
T2 sequence (whole entry): T1 sequence (whole entry) with A345Q
The data set is described as follows: Activation of N-terminal His6-tagged SIRT1 (156 to 664 amino acid residues) (unknown origin) expressed in Escherichia coli BL21(DE3) using ac-RHKKac-AMC as substrate at 50 uM after 45 mins by fluorimetric analysis relative to control. Put shortly:
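Fluorogenic deacetylation screen: 1 μM SIRT1 with 750 μM NAD⁺ and 31.25 μM ac-RHKK_ac-AMC in Tris buffer (25 mM Tris, 137 mM NaCl, 2.7 mM KCl, 1 mM MgCl₂, pH 8.0). Compounds at 50 μM from DMSO stocks; DMSO alone as blank. Trypsin then releases AMC from deacetylated peptide; fluorescence read at 340/490 nm.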

In data set [4] the test system is NAD-dependent protein deacetylase sirtuin-1 (Homo sapiens), Q96EB6 [UNDEFINED MUTATION]. The data set is described as follows: Ratio of EC50 for SIRT1 Q345A mutant (unknown origin) to EC50 for wild type SIRT1 (unknown origin).
Data set [5] has as its system T3, NAD-dependent protein deacetylase sirtuin-1 (Homo sapiens), Q96EB6 [V445A].
T3 sequence (whole entry): T1 sequence (whole entry) with A345Q, V445A
Put plainly: Activation of SIRT1 V445A mutant (unknown origin) at 10 uM relative to control.

The nature of data set [6]: Stability of the compound in cultured medium assessed as compound remaining at 100 uM after 30 mins. The data set is classed as physicochemical. The settings on record: 6 h, in the assay text read “after 6 hrs” for “after 30 mins”. Put shortly: as §1
Data set [7] concerns the target T4, NAD-dependent protein deacetylase sirtuin-1 (Homo sapiens, UniProt Q96EB6).
T4 sequence (Q96EB6 whole entry): T1 sequence (whole entry) with A345Q
Put plainly: Activation of N-terminal His6-tagged SIRT1 (156 to 664 amino acid residues) (unknown origin) expressed in Escherichia coli BL21(DE3) using ac-RHKKac-AMC as substrate after 45 mins by fluorometric analysis.

The target in data set [8] is NAD-dependent protein deacetylase sirtuin-1 (Homo sapiens, UniProt Q96EB6, V445A). The data set is described as follows: Activation of SIRT1 V445A mutant (unknown origin). Put shortly: (§2)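 His-tagged SIRT1 Q345A or V445A mutants were made by site-directed mutagenesis and expressed in E. coli, Ni-NTA purified. They were assayed under the same screening conditions as wild type: 750 μM NAD⁺, 31.25 μM ac-RHKK_ac-AMC, pH 8.0 Tris buffer, trypsin release of AMC, ex 340 / em 490 nm. Compounds came from 3-fold DMSO dilutions. EC1.5 (50% activity increase) was taken from a dose–response fit.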

Data set [9] addresses T2, NAD-dependent protein deacetylase sirtuin-1 (Homo sapiens). The data set is described as follows: Activation of SIRT1 in human MCF7 cells assessed as reduction in doxorubicin-induced acetyl-p53 level at 60 uM after 6 hrs by Western blotting analysis. Type of data set: cell-based. Put shortly:
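MCF-7 cells were seeded at 1 × 10⁵ per well in DMEM with 10% FCS and grown 24 h at 37 °C, 5% CO₂. Graded compound concentrations were added together with 0.1 μM TSA and 5 μM doxorubicin for 6 h. Lysate (50 μg protein) was run on a 9% gel and blotted with an anti-acetyl-p53 (Lys382) polyclonal antibody at 4 °C overnight, then HRP anti-rabbit IgG with chemiluminescence.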
Background: A western blot detects proteins with antibodies after separation by electrophoresis.

A short description of data set [10]: Stability of the compound in fresh cell medium at 100 uM after 120 mins. Type of data set: physicochemical. The settings on record: 2 h. The method in brief:
as §1

The subject of data set [11] is NAD-dependent protein deacetylase sirtuin-1 (Homo sapiens), Q96EB6 [UNDEFINED MUTATION]. The data set is described as follows: Ratio of EC50 for SIRT1 V445A mutant (unknown origin) to EC50 for wild type SIRT1 (unknown origin).
In data set [12] the target is NAD-dependent protein deacetylase sirtuin-1 (Homo sapiens, UniProt Q96EB6, Q345A). Put plainly: Activation of SIRT1 Q345A mutant (unknown origin). The method in brief: as §2
A further data set has as its system MCF7. Put plainly: Drug uptake in human MCF7 cells at 100 uM measured at 30 mins. The data set is classed as ADME, cell-based. The settings on record: mcf7, 0.5 h. The method in brief:
as §1

Substitutions are numbered along the chain they refer to. Active and inactive are the calls of the source. The calls are words filed in the database; no cut-off is given here.

Sequence of NAD-dependent protein deacetylase sirtuin-1 (Homo sapiens), Q96EB6 [UNDEFINED MUTATION] (Q96EB6 whole entry, looked up, stated change not applied): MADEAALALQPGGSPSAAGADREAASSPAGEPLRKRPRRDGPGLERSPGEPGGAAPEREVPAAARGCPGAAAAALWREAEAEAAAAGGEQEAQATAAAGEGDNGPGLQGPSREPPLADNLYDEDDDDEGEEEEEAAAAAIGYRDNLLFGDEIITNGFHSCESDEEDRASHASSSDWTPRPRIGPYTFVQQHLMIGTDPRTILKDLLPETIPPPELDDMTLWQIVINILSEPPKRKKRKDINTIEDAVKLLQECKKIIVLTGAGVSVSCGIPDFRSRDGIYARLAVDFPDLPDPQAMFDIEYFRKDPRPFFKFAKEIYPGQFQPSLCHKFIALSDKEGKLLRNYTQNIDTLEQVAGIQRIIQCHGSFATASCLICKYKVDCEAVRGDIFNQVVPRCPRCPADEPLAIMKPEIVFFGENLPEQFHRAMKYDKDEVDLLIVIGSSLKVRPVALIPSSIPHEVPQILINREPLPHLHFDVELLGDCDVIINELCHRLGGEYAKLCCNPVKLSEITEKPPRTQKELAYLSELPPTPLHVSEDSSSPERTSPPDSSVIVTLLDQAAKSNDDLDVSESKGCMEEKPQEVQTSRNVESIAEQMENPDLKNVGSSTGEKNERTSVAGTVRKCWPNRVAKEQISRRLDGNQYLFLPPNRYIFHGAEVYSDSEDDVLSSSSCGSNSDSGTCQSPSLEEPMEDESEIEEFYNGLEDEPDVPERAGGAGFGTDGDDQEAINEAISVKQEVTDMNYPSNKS
Sequence of NAD-dependent protein deacetylase sirtuin-1 (Homo sapiens, UniProt Q96EB6, V445A) (Q96EB6 2-747 V445A limits assumed): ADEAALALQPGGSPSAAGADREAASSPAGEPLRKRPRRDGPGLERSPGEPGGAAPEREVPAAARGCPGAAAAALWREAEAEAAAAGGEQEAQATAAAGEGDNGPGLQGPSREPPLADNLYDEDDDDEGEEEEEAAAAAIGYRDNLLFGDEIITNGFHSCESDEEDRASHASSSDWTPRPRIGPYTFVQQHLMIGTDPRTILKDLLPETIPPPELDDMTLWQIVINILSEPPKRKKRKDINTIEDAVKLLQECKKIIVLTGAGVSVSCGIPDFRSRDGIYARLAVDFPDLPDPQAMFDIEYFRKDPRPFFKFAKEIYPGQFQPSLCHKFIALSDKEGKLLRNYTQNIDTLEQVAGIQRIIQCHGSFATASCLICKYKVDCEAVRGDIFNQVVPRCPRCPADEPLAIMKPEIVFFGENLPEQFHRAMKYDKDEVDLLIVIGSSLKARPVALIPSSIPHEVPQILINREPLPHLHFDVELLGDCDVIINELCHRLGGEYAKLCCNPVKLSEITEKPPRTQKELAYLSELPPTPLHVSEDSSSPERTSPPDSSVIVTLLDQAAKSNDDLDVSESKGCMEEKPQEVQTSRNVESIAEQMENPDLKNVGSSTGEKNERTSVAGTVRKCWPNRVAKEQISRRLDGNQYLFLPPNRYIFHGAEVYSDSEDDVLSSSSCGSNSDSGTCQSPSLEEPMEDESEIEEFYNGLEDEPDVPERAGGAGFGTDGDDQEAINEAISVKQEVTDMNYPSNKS

For `O=C(N/N=C/c1cc(Br)c(O)c(Br)c1O)c1ccc2cc(Br)ccc2c1`, the results for the max activation in data set [1], in [3] and in data set [5] were 237%, 647% and 353%, respectively. The Stability entry in [2] is “Stable”; in data set [6], 20 µM; in [10] it was “Stable”. The Ratio EC50 in data set [4] turned out to be 4; in data set [11], 2. For the same molecule, the EC50 is 2.7 µM in data set [7], 4.8 µM in data set [8] and 12.2 µM in data set [12]. The outcome in data set [9] was inactive. In addition, in the data set with MCF7, the Drug uptake result was “Active”.

As a reminder, the EC50 is the midpoint of the concentration-response curve. The low end stands for an effect from little substance, the high end for a need for much substance.
